Source: ChEMBL document CHEMBL5705890, “Antitumor activity of an allosteric inhibitor of centromere-associated protein-E” (Proc Natl Acad Sci U S A, 2010)

Columns and labels:
SNU-398 = test: Anticancer activity against human SNU-398 cells assessed as cell growth inhibition measured after 72 hrs by DAPI staining based analysis; type: functional
CGTH-W-1 = test: Anticancer activity against human CGTH-W-1 cells assessed as cell growth inhibition measured after 72 hrs by DAPI staining based analysis; type: functional
Procedure, shortened: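 Cells were seeded, and DNA content at 24 h after seeding (T0) was read by imaging of fixed, DAPI-stained cells. Cells were then exposed to a range of drug concentrations for a further 72 h (T72) and DNA content was read again. T72 values were normalized to T0, and GI50 was taken from curve fits as the concentration giving 50% growth inhibition relative to T0 and Ymax.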

HT-1080 = test: Anticancer activity against human HT-1080 cells assessed as cell doubling measured for 72 hrs by DAPI staining based analysis; type: functional
SCC-4 = test: Anticancer activity against human SCC-4 cells assessed as cell doubling measured for 72 hrs by DAPI staining based analysis; type: functional
[1] = target: Centromere-associated protein E (Homo sapiens, UniProt Q02224, I182L/K184T); test: Binding affinity to human CENP-E I182L/K184T mutant assessed as inhibition constant
Chain of Centromere-associated protein E (Homo sapiens, UniProt Q02224, I182L/K184T) (Q02224 whole entry I182L/K184T): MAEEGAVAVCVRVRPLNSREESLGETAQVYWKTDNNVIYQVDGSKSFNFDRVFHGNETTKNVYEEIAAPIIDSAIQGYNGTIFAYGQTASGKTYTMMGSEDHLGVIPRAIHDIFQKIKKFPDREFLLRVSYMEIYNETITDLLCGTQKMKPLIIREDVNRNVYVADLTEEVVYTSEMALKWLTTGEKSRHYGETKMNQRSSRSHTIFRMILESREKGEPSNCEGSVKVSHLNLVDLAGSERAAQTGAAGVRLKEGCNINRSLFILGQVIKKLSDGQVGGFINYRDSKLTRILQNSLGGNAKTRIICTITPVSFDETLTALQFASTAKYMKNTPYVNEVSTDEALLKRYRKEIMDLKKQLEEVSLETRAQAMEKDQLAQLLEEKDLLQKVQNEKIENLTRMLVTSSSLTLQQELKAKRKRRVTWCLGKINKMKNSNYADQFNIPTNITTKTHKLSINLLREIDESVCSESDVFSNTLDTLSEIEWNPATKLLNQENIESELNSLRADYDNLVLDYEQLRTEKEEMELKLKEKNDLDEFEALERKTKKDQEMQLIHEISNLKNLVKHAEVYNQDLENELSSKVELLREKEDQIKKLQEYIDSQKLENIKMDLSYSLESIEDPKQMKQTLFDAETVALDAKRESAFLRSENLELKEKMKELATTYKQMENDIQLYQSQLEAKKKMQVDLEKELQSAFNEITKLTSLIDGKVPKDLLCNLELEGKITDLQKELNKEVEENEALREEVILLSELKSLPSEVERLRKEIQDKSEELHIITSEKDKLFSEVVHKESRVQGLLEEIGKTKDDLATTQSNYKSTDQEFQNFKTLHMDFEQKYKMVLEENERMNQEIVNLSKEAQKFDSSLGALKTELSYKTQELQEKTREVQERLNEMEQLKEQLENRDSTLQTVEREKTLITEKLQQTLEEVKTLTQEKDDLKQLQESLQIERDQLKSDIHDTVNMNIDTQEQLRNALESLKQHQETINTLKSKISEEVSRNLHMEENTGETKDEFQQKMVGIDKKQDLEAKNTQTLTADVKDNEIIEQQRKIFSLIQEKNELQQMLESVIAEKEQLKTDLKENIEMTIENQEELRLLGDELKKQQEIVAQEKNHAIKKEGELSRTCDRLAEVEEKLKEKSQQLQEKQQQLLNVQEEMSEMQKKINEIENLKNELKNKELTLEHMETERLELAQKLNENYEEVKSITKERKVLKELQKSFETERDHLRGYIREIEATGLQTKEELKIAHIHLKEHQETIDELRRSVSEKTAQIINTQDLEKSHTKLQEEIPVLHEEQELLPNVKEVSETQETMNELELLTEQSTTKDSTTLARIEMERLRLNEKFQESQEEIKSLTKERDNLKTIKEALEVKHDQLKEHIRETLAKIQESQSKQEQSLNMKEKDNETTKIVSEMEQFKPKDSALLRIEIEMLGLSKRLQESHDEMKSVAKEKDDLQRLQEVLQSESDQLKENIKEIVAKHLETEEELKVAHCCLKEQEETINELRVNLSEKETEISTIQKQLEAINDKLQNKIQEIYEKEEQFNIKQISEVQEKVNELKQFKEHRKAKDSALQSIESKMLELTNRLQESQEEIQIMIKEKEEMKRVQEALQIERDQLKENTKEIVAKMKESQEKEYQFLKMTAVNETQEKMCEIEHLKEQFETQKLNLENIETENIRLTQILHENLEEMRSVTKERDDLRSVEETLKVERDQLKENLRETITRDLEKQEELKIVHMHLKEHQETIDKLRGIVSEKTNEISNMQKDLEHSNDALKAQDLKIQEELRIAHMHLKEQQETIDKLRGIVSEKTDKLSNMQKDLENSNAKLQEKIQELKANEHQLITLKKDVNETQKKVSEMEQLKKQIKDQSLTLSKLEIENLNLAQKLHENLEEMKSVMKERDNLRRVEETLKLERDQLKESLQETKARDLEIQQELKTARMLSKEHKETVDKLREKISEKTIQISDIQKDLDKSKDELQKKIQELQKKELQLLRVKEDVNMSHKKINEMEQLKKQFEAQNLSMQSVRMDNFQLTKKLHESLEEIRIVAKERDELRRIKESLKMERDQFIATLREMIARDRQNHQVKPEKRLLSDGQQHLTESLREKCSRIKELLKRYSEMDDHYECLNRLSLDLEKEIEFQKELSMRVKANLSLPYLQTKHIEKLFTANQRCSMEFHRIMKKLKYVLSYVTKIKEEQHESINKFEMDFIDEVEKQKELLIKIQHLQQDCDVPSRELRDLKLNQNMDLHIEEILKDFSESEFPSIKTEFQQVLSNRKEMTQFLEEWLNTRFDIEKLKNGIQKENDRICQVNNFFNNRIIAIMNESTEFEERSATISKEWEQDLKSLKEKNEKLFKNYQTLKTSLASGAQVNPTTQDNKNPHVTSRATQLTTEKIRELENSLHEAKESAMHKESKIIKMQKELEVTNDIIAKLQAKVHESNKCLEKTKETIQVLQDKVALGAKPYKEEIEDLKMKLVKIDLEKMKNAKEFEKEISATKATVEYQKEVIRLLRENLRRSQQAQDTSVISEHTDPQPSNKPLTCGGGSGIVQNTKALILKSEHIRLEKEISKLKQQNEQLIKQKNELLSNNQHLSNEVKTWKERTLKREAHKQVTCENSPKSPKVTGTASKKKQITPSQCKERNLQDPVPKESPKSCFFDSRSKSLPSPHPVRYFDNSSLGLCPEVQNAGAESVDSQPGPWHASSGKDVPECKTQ

[2] = Anticancer activity against human BC1 cells assessed as cell growth inhibition measured after 72 hrs by DAPI staining based analysis; type: functional
Procedure, shortened: (§1)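 Cells were seeded and, after 24 h, DNA content was read as T0. Cells were then exposed to varying drug concentrations for a further 72 h (T72). Fixed cells were DAPI-stained and DNA content measured by automated imaging. T72 values were normalized to T0. GI50 is the concentration giving 50% growth inhibition between T0 and Ymax, obtained by curve fitting.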

[3] = Anticancer activity against human MT-3 cells assessed as cell doubling measured for 72 hrs by DAPI staining based analysis; type: functional
CAL-27 = test: Anticancer activity against human CAL-27 cells assessed as cell doubling measured for 72 hrs by DAPI staining based analysis; type: functional
A101D = test: Anticancer activity against human A101D cells assessed as cell growth inhibition measured after 72 hrs by DAPI staining based analysis; type: functional; procedure, shortened: as §1
T84 = test: Anticancer activity against human T84 cells assessed as cell doubling measured for 72 hrs by DAPI staining based analysis; type: functional
MCF7 = test: Anticancer activity against human MCF7 cells assessed as cell doubling measured for 72 hrs by DAPI staining based analysis; type: functional
Malme-3M = test: Anticancer activity against human Malme-3M cells assessed as cell growth inhibition measured after 72 hrs by DAPI staining based analysis; type: functional
SN12C = test: Anticancer activity against human SN12C cells assessed as cell doubling measured for 72 hrs by DAPI staining based analysis; type: functional
RL = test: Anticancer activity against human RL cells assessed as cell doubling measured for 72 hrs by DAPI staining based analysis; type: functional
ARH-77 = test: Anticancer activity against human ARH-77 cells assessed as cell doubling measured for 72 hrs by DAPI staining based analysis; type: functional
J82 = test: Anticancer activity against human J82 cells assessed as cell doubling measured for 72 hrs by DAPI staining based analysis; type: functional
M14 = test: Anticancer activity against human M14 cells assessed as cell doubling measured for 72 hrs by DAPI staining based analysis; type: functional
MDA-MB-468 = test: Anticancer activity against human MDA-MB-468 cells assessed as cell doubling measured for 72 hrs by DAPI staining based analysis; type: functional
NCI-H23 = test: Anticancer activity against human NCI-H23 cells assessed as cell doubling measured for 72 hrs by DAPI staining based analysis; type: functional
[4] = target: Centromere-associated protein E (Homo sapiens, UniProt Q02224, I182L); test: Binding affinity to human CENP-E I182L mutant assessed as inhibition constant
Chain of Centromere-associated protein E (Homo sapiens, UniProt Q02224, I182L) (Q02224 whole entry I182L): as the sequence (Q02224 whole entry I182L/K184T) above, with T184K counted along it

JEG-3 = test: Anticancer activity against human JEG-3 cells assessed as cell doubling measured for 72 hrs by DAPI staining based analysis; type: functional
[5] = Anticancer activity against human KPL-1 cells assessed as cell growth inhibition measured after 72 hrs by DAPI staining based analysis; type: functional
DLD-1 = test: Anticancer activity against human DLD-1 cells assessed as cell doubling measured for 72 hrs by DAPI staining based analysis; type: functional
SF-539 = test: Anticancer activity against human SF-539 cells assessed as cell doubling measured for 72 hrs by DAPI staining based analysis; type: functional
[6] = Anticancer activity against human BC-2 cells assessed as cell growth inhibition measured after 72 hrs by DAPI staining based analysis; type: functional; procedure, shortened: as §1
A2780 = test: Anticancer activity against human A2780 cells assessed as cell doubling measured for 72 hrs by DAPI staining based analysis; type: functional
BFTC-905 = test: Anticancer activity against human BFTC-905 cells assessed as cell doubling measured for 72 hrs by DAPI staining based analysis; type: functional
SF-268 = test: Anticancer activity against human SF-268 cells assessed as cell growth inhibition measured after 72 hrs by DAPI staining based analysis; type: functional
SNB-19 = test: Anticancer activity against human SNB-19 cells assessed as cell doubling measured for 72 hrs by DAPI staining based analysis; type: functional
SW872 = test: Anticancer activity against human SW872 cells assessed as cell doubling measured for 72 hrs by DAPI staining based analysis; type: functional
SK-N-AS = test: Anticancer activity against human SK-N-AS cells assessed as cell growth inhibition measured after 72 hrs by DAPI staining based analysis; type: functional
A 172 = test: Anticancer activity against human A-172 cells assessed as cell growth inhibition measured after 72 hrs by DAPI staining based analysis; type: functional; procedure, shortened: as §1
DBTRG-05MG = test: Anticancer activity against human DBTRG-05MG cells assessed as cell doubling measured for 72 hrs by DAPI staining based analysis; type: functional
SNU1 = test: Anticancer activity against human SNU1 cells assessed as cell doubling measured for 72 hrs by DAPI staining based analysis; type: functional
SNU-475 = test: Anticancer activity against human SNU-475 cells assessed as cell growth inhibition measured after 72 hrs by DAPI staining based analysis; type: functional
HCC1954 = test: Anticancer activity against human HCC1954 cells assessed as cell doubling measured for 72 hrs by DAPI staining based analysis; type: functional
SNB-75 = test: Anticancer activity against human SNB-75 cells assessed as cell doubling measured for 72 hrs by DAPI staining based analysis; type: functional
U-251 = test: Anticancer activity against human U-251 cells assessed as cell doubling measured for 72 hrs by DAPI staining based analysis; type: functional
ES-2 = test: Anticancer activity against human ES2 cells assessed as cell growth inhibition measured after 72 hrs by DAPI staining based analysis; type: functional
Procedure, shortened: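 Cells seeded, DAPI-stained DNA content of fixed cells read by imaging 24 h after seeding (T0), and again after a further 72 h exposure to a range of drug concentrations (T72). T72 values were normalized to T0. Curve fits gave the concentration producing 50% growth inhibition relative to T0 and Ymax (GI50).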

HCT-116 = test: Anticancer activity against human HCT-116 cells assessed as cell growth inhibition measured after 72 hrs by DAPI staining based analysis; type: functional
[7] = Anticancer activity against human SCC-13 cells assessed as cell growth inhibition measured after 72 hrs by DAPI staining based analysis; type: functional

GI50 (SNU-398): 27 nM | Ki [1]: 18 nM | Ki [4]: 14 nM | GI50 (SK-N-AS): 38 nM | GI50 (SNU-475): 26 nM | GI50 (HCT-116): 31 nM
Structure (SMILES): CC(C)Oc1ccc(C(=O)N[C@H](CNC(=O)CN(C)C)Cc2ccc(-c3cn4cccc([C@H](C)O)c4n3)cc2)cc1Cl [GSK-923295A]
GI50 (CGTH-W-1): 30 nM | Activity (HT-1080): 3.05 | Activity (SCC-4): 2.44 | GI50 [2]: 83 nM | Activity [3]: 2.93 | Activity (CAL-27): 2.55 | GI50 (A101D): 17 nM | Activity (T84): 2.77 | Activity (MCF7): 1.65 | GI50 (Malme-3M): 51 nM | Activity (SN12C): 2.47 | Activity (RL): 3.17 | Activity (ARH-77): 1.62 | Activity (J82): 2.04 | Activity (M14): 2.27 | Activity (MDA-MB-468): 2.05 | Activity (NCI-H23): 2.04 | Activity (JEG-3): 2.9 | GI50 [5]: 31 nM | Activity (DLD-1): 4.11 | Activity (SF-539): 2.08 | GI50 [6]: 45 nM | Activity (A2780): 1.62 | Activity (BFTC-905): 3.49 | GI50 (SF-268): 26 nM | Activity (SNB-19): 2.56 | Activity (SW872): 2.43 | GI50 (A 172): 27 nM | Activity (DBTRG-05MG): 1.33 | Activity (SNU1): 2.64 | Activity (HCC1954): 2.04 | Activity (SNB-75): 1.37 | Activity (U-251): 3.04 | GI50 (ES-2): 30 nM | GI50 [7]: 58 nM
